Active and inactive are the calls of the source. The calls are words filed in the database; no cut-off is given here.

In series [1] the test system is Chlamydia trachomatis. Kind of series: Anti-chlamydial activity against Chlamydia trachomatis Serovar LGV-L2 infected in Hep2 cells assessed as inhibition of chlamydial inclusion at 50 ug/ml treated at 8 hrs post infection and measured at 24 hrs post-infection by immunofluorescence assay. Type of series: functional, organism-based. The essentials:
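HEp-2 cells infected with C. trachomatis serovar L2. Compounds at 50 μg/mL added 8 hpi; inclusion number and size assessed by immunofluorescence at 24 hpi against untreated cells. Cell morphology and viability checked by phase-contrast microscopy.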

For series [2], the system named is Chlamydia trachomatis. Kind of series: Anti-chlamydial activity against Chlamydia trachomatis Serovar LGV-L2 infected in Hep2 cells assessed as reduction in chlamydial infectivity by measuring decrease in inclusion forming units at 50 ug/ml treated at 8 hrs post-infection and 24 hrs later re-infecting fresh Hep2 cells monolayer with infected cells and measured at 24 hrs post re-infection by immunofluorescence staining based microscopy analysis. Type of series: functional, organism-based. Summed up: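 HEp-2 cells in DMEM with 10% FBS, infected with C. trachomatis L2 at MOI 1. Compounds added 8 hpi in triplicate; DMSO stocks at 50 mg/mL. At 24 hpi lysates collected in sucrose storage medium, frozen at −80 °C, and used to infect fresh HEp-2 monolayers in 10-fold dilutions. After 24 h, stained with goat anti-MOMP and Alexa488 secondary. Inclusions counted in 15 fields at 20x; IFU = mean count per field corrected for dilution.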

For series [3], the system named is Staphylococcus aureus. Kind of series: Antibacterial activity against Staphylococcus aureus JE2 assessed as bacterial growth inhibition at 32 ug/ml measured after 16 hrs by broth microdilution method. Type of series: functional, organism-based. Summed up:
(§1)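 Broth microdilution in Mueller Hinton broth, triplicate. Direct colony suspension at 1.5 x 10^8 CFU/mL diluted to ~10^5 CFU/mL. Serial dilutions made from DMSO stocks at 1 mg/mL; vancomycin positive control, blank medium negative control. Incubated 16 h at optimum temperature. MIC is the lowest concentration without visible growth at 600 nm; mean of triplicate determinations.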

For series [4], the system named is Staphylococcus aureus. Description: Antibacterial activity against methicillin-resistant Staphylococcus aureus ATCC 43300 assessed as bacterial growth inhibition at 32 ug/ml measured after 16 hrs by broth microdilution method. Type of series: functional, organism-based.
For series [5], the system named is Escherichia coli. Kind of series: Antibacterial activity against Escherichia coli ATCC 25922 assessed as bacterial growth inhibition at 32 ug/ml measured after 16 hrs by broth microdilution method. Type of series: functional, organism-based.
Series [6] relates to Escherichia coli. Kind of series: Antibacterial activity against Escherichia coli K12 assessed as bacterial growth inhibition at 32 ug/ml measured after 16 hrs by broth microdilution method. Particulars: K-12. Type of series: functional, organism-based. Summed up:
as §1

For another series, the system named is Pseudomonas aeruginosa. Kind of series: Antibacterial activity against Pseudomonas aeruginosa ATCC 27853 assessed as bacterial growth inhibition at 32 ug/ml measured after 16 hrs by broth microdilution method. Type of series: functional, organism-based.
The next series has as its system Klebsiella pneumoniae. Description: Antibacterial activity against Klebsiella pneumoniae ATCC 700603 assessed as bacterial growth inhibition at 32 ug/ml measured after 16 hrs by broth microdilution method. Type of series: functional, organism-based.
Another series relates to Acinetobacter baumannii. Description: Antibacterial activity against Acinetobacter baumannii ATCC 19606 assessed as bacterial growth inhibition at 32 ug/ml measured after 16 hrs by broth microdilution method. Type of series: functional, organism-based. As to conditions: ATCC 19606 = CIP 70.34 = JCM 6841.
The next series relates to Candida albicans. Description: Antifungal activity against Candida albicans ATCC 90028 assessed as fungal growth inhibition at 32 ug/ml measured after 16 hrs by broth microdilution method. Type of series: functional, organism-based.
The subject of another series is Cryptococcus neoformans. Kind of series: Antifungal activity against Cryptococcus neoformans var. grubii H99 ATCC […] as fungal growth inhibition at 32 ug/ml measured after 16 hrs by broth microdilution method. Type of series: functional, organism-based. Particulars: var. grubii H99 ATCC 208821.
Series [7] relates to Staphylococcus aureus. Description: Antibacterial activity against Staphylococcus aureus JE2 assessed as bacterial death up to 256 ug/ml measured after 16 hrs by broth microdilution method. Type of series: functional, organism-based. Summed up:
as §1

Series [8] relates to Escherichia coli. Description: Antibacterial activity against Escherichia coli K12 assessed as bacterial death up to 256 ug/ml measured after 16 hrs by broth microdilution method. Type of series: functional, organism-based. As to conditions: K-12. The essentials: as §1
A further series deals with HaCaT. Description: Cytotoxicity against immortal human HaCaT cells assessed as reduction in cell viability at 50 ug/ml after 24 hrs by CCK-8 assay. Type of series: cell-based. Summed up:
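HeLa 229 and HaCaT cells in DMEM with 10% FBS and 1% penicillin/streptomycin, 37 °C, 5% CO2, seeded at 5000 cells/well. Next day treated with 50 μg/mL in triplicate, with matching DMSO controls. After 24 h, CCK-8 added for 2 h; corrected absorbance read at 450 nm.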

Series [9] is described as follows: Half life in human liver microsomes at 1 ug/ml measured up to 60 mins by LC-MS/MS analysis. Type of series: ADME, Microsome. The essentials: (§2)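 Human liver microsomes (1.0 mg/mL protein) in 100 mM phosphate pH 7.4 with 10 mM MgCl2 and 2 mM NADPH, preincubated 10 min at 37 °C. Reaction started with compound at 1 μg/mL. Sampled at 0, 5, 15, 20, 30, 45 and 60 min and quenched in methanol with internal standard. Controls: no NADPH (negative), testosterone (positive). Analysed by LC-MS/MS, triplicate.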

Series [10] can be described thus: Intrinsic clearance in human liver microsomes at 1 ug/ml measured per mg protein up to 60 mins by LC-MS/MS analysis. Type of series: ADME, Microsome. Summed up: as §2
The nature of series [11]: Hepatic intrinsic clearance in human liver microsomes at 1 ug/ml measured per kg body weight up to 60 mins by LC-MS/MS analysis. Type of series: ADME, Microsome. Particulars: 1 h.
Series [12] is described as follows: Drug metabolism in human liver microsomes assessed as amount of drug modified at 1 ug/ml […] in presence of NADPH by LC-MS/MS analysis. As to conditions: read-out: Drug metabolism. Type of series: ADME, Microsome.
Series [13] in a line: Stability of compound in human liver microsomes at 1 ug/ml measured up to 60 mins in absence of NADPH by LC-MS/MS analysis. Type of series: ADME, Microsome. As to conditions: 1 h. Summed up:
as §2

Series [14] is described as follows: Stability of compound in mouse pre-heated plasma at 50 uM incubated up to 120 mins by HPLC-ESI/MS analysis. Type of series: ADME, cell-free. As to conditions: 2 h. Summed up: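 Compounds from 2.5 mM DMSO stocks incubated at 50 μM final in mouse plasma diluted to 80% with PBS, preheated, 37 °C, shaking. Sampled at 0, 15, 30, 60, 90 and 120 min and quenched with cold acetonitrile. Centrifuged; supernatant analysed by HPLC-ESI-MS. Peak area reported relative to time zero. Enalapril positive control; triplicate.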

Series [15] can be described thus: Stability of the compound in simulated gastric fluid at 50 uM and pH 1.2 at 37 degree C measured up to 120 mins by HPLC-ESI/MS analysis. As to conditions: simulated gi fluid, pH 1.2, 2 h.
Series [16] in a line: Activation of recombinant human C-terminal 6xHis-tagged ClpP expressed in Escherichia coli assessed as induction of casein degradation at 0.1 to 1 uM using FITC-labelled casein as substrate pretreated with enzyme for 30 mins followed by substrate addition and measured every 3 mins for 3 hrs in absence of AAA+ chaperone by fluorescence based tecan-plate reader assay. The essentials: (§3)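 Recombinant C-terminal His6-tagged ClpP, expressed in a clpAPX-null E. coli strain and purified (mammalian ClpP without mitochondrial signal, codon-optimized). ClpP at 1 or 0.1 μM (E. coli), 1 μM (human, mouse) or 6 μM (chlamydial ClpP1 and ClpP2) preincubated with compound or DMSO, 30 min, 32 °C, in HEPES pH 7.6/KCl/MgCl2/DTT/glycerol buffer. 20 μM FITC-casein then added. Fluorescence (ex 490/em 525 nm) read every 3 min for 3 h. At least three runs on at least two protein preparations.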

The nature of series [17]: Activation of recombinant mouse C-terminal 6xHis-tagged ClpP expressed in Escherichia coli assessed as induction of casein degradation at 0.1 to 1 uM using FITC-labelled casein as substrate pretreated with enzyme for 30 mins followed by substrate addition and measured every 3 mins for 3 hrs in absence of AAA+ chaperone by fluorescence based tecan-plate reader assay. Summed up: as §3

The target of series [18] is ATP-dependent Clp protease proteolytic subunit (Escherichia coli (strain K12)) (UniProt P0A6G7). Kind of series: Activation of recombinant Escherichia coli ClpP assessed as induction of casein degradation at 0.1 to 1 uM using FITC-labelled casein as substrate pretreated with enzyme for 30 mins followed by substrate addition and measured every 3 mins for 3 hrs in absence of AAA+ chaperone by fluorescence based tecan-plate reader assay. The essentials:
as §3

Series [19] concerns Chlamydia trachomatis. Kind of series: Activation of recombinant Chlamydia trachomatis Serovar LGV-L2 C-terminal 6xhis-tagged ClpP1 expressed in Escherichia coli assessed as induction of casein degradation at 0.1 to 1 uM using FITC-labelled casein as substrate pretreated with enzyme for 30 mins followed by substrate addition and measured every 3 mins for 3 hrs in absence chaperone by fluorescence based tecan-plate reader assay. Summed up:
as §3

The test system of series [20] is Chlamydia trachomatis. Kind of series: Activation of recombinant Chlamydia trachomatis Serovar LGV-L2 C-terminal 6xhis-tagged ClpP2 expressed in Escherichia coli assessed as induction of casein degradation at 0.1 to 1 uM using FITC-labelled casein as substrate pretreated with enzyme for 30 mins followed by substrate addition and measured every 3 mins for 3 hrs in absence of AAA+ chaperone by fluorescence based tecan-plate reader assay. Summed up:
as §3

For series [21], the system named is Chlamydia trachomatis. Description: Activation of recombinant Chlamydia trachomatis Serovar LGV-L2 C-terminal 6xhis-tagged ClpP1/ClpP2 dimer expressed in Escherichia coli assessed as induction of casein degradation at 0.1 to 1 uM using FITC-labelled casein as substrate pretreated with enzyme for 30 mins followed by substrate addition and measured every 3 mins for 3 hrs in absence of AAA+ chaperone by fluorescence based tecan-plate reader assay. Summed up: as §3

For another series, the system named is Neisseria meningitidis. Description: Antimicrobial activity against Neisseria meningitidis MC58 assessed as bacterial growth inhibition measured after 18 to 20 hrs. Type of series: functional.
The test system of a further series is Haemophilus influenzae. Description: Antimicrobial activity against Haemophilus influenzae H2192 assessed as bacterial growth inhibition measured after 18 to 20 hrs. Type of series: functional.

Chain of ATP-dependent Clp protease proteolytic subunit (Escherichia coli (strain K12)) (P0A6G7 whole entry): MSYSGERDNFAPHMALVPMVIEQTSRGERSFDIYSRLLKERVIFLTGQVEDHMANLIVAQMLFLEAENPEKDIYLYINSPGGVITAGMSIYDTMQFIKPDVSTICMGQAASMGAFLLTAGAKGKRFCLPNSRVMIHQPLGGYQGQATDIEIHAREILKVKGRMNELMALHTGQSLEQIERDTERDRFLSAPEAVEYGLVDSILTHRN

For the compound `CC(C)(C(=O)N1CCN(c2ccc(Cl)c(Cl)c2)CC1)S(=O)(=O)c1ccc(C(F)(F)F)cn1`, the inhibition result with Chlamydia trachomatis [1] and with Chlamydia trachomatis [2] was “Active” throughout. Further, the inhibition entry with Staphylococcus aureus [3], in the series on Staphylococcus aureus [4], with Escherichia coli [5], in the series with Escherichia coli [6], in the series with Pseudomonas aeruginosa and in the series on Klebsiella pneumoniae was “inactive” in each case. The inhibition result in the series with Acinetobacter baumannii, in the series on Candida albicans and in the series on Cryptococcus neoformans was “inactive” in each case. Besides, the result in the series on Staphylococcus aureus [7] and in the series with Escherichia coli [8] was inactive. The Activity result in the series with HaCaT was “Non-Toxic”. This compound showed a half-life at 1 ug/ml in [9] (liver microsomes) of 6.25 min. The microsomal CLint at 1 ug/ml in [10] (liver microsomes, read-out: CLH) came out at 112 µL/min/mg. Moreover, the CLH in series [11] is 874 mL/min/kg. In addition, in series [12], the metabolised at 10 min, 1 ug/ml is 90%. In addition, the Stability entry in [13], in series [14] and in [15] was “Stable” each time.
`CC(C)(C(=O)NCCCc1ccccc1)S(=O)(=O)c1ccccc1`: the inhibition entry in the series with Chlamydia trachomatis [1], in the series on Staphylococcus aureus [3], in the series on Staphylococcus aureus [4], with Escherichia coli [5], in the series on Escherichia coli [6] and in the series with Pseudomonas aeruginosa was “inactive” in each case. The inhibition result in the series on Klebsiella pneumoniae, in the series with Acinetobacter baumannii, in the series with Candida albicans and in the series on Cryptococcus neoformans was “inactive” each time. For the same compound, the Activity entry in series [16] and in [17] was “Not Active” in each case. In addition, the outcome in series [18] was inactive. The outcome in the series on Chlamydia trachomatis [19], with Chlamydia trachomatis [20] and with Chlamydia trachomatis [21] was Active.
As for `CC(C)(C(=O)NCCOc1ccccc1)S(=O)(=O)c1ccc(C(F)(F)F)cn1`, the inhibition entry with Chlamydia trachomatis [1] and in the series on Chlamydia trachomatis [2] was “Active” each time. Moreover, the inhibition result with Staphylococcus aureus [3], in the series on Staphylococcus aureus [4], in the series on Escherichia coli [5], in the series on Escherichia coli [6], in the series on Pseudomonas aeruginosa and in the series on Klebsiella pneumoniae was “inactive” each time. In addition, the inhibition result in the series with Acinetobacter baumannii, in the series on Candida albicans and in the series with Cryptococcus neoformans was “inactive” in each case. Further, the result in the series on Staphylococcus aureus [7] and with Escherichia coli [8] was inactive. This compound also gave a t1/2 in [9] (microsomes, 1 h) of 3.73 min. The microsomal intrinsic clearance in series [10] (microsomes, 1 h) is 185.6 µL/min. In series [11], the CLH came out at 1460 mL/min/kg. The metabolised at 10 min, 1 ug/ml in [12] stood at 90%. In addition, the Stability result in series [13] was “Stable”.
As for `CC(C)(C(=O)NCCSc1ccccc1Cl)S(=O)(=O)c1ccc(C(F)(F)F)cn1`, the results for the Activity in the series on Neisseria meningitidis and in the series with Haemophilus influenzae were 64 µg/mL and 32 µg/mL, respectively. Moreover, in the series on Chlamydia trachomatis [1], the inhibition entry was “Active”.

Values taken from ChEMBL document CHEMBL4342502, “Synthesis and Antichlamydial Activity of Molecules Based on Dysregulators of Cylindrical Proteases” (J Med Chem, 2020).
